Laboratory results published in ChEMBL document CHEMBL4196032, “Conformational mimetics of the α-methyl chalcone TUB091 binding tubulin: Design, synthesis and antiproliferative activity” (Eur J Med Chem, 2018).
pIC50: −log10 of the molar value. Active and inactive are the calls of the source. No cut-off for these calls is given here.

Legend:
[1] = system: L1210; experiment: Antiproliferative activity against mouse L1210 cells after 96 hrs by coulter counting method; assay type: functional, cell-based; conditions: L1210, 96 h
In short: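 Suspension cells (CEM, L1210) seeded at 60,000 cells/well together with graded compound concentrations; grown 96 h, then counted by Coulter counter. IC50 = concentration reducing cell proliferation by 50%.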

[2] = species on record: Bos taurus; experiment: Inhibition of calf brain tubulin polymerization at 30 uM measured for 6000 secs by spectrophotometric method
In short: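 Calf brain tubulin, gel-filtered into GAB buffer (10 mM sodium phosphate, 1 mM EGTA, 25% glycerol, 0.1 mM GTP, pH 7.0) at 25 µM, degassed; compound at 30 µM. Assembly at 37 °C followed by absorbance at 350 nm up to 6000 s; DMSO and podophyllotoxin controls; normalized absorbance.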

[3] = system: HeLa; experiment: Antiproliferative activity against human HeLa cells; assay type: functional, cell-based
In short: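 Cervical carcinoma cells plated at 10,000 cells/well in 48-well plates. Varied concentrations added after 24 h, then 3 days of incubation. Cells trypsinized and Coulter-counted. IC50 is the concentration giving 50% reduction of proliferation.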

[4] = system: HMEC-1; experiment: Antiproliferative activity against human HMEC1 cells; assay type: cell-based
In short: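 HMEC-1 microvascular endothelial cells plated at 20,000 cells/well in 48-well plates. 5-fold dilutions added after 24 h, then 4 days of growth. Cells trypsinized and counted by Coulter counter. IC50 is the concentration halving proliferation.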

[5] = system: CCRF-CEM; experiment: Antiproliferative activity against human CEM cells; assay type: functional, cell-based
In short: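 Suspension cells seeded at 60,000 cells/well in 96-well plates together with a range of compound concentrations. Grown 96 h, then counted by Coulter counter. IC50 taken as the concentration reducing proliferation by 50%.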

[6] = system: HMEC-1; experiment: Antiproliferative activity against human HMEC1 cells after 4 days by coulter counting method; assay type: cell-based; conditions: HMEC-1, 96 h
In short: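 HMEC-1 seeded at 20,000 cells/well; 5-fold compound dilutions added after 24 h; 4 days proliferation, trypsinized, Coulter counted.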

[7] = system: CCRF-CEM; experiment: Antiproliferative activity against human CEM cells after 96 hrs by coulter counting method; assay type: functional, cell-based
In short: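 Suspension cells (CEM, L1210) seeded at 60,000 cells/well together with graded compound concentrations; grown 96 h, then counted by Coulter counter.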

[8] = system: HeLa; experiment: Cell cycle arrest in human HeLa cells assessed as accumulation at G2/M phase at 0.1 uM after 24 hrs by propidium iodide staining based flow cytometry; assay type: functional
In short: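 HeLa in DMEM + 10% FBS, 125,000 cells/well; compound added after 24 h for 24 h. DNA stained with propidium iodide kit, analysed by flow cytometry within 3 h; debris/clumps gated out; sub-G1, G1, S, G2/M percentages from region markers.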

[9] = species on record: Bos taurus; experiment: Inhibition of R-PT binding to calf brain tubulin after 30 mins by fluorescence assay
In short: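 Competition assay: 0.2 µM R-PT premixed with 0.2 µM calf brain tubulin in GAB buffer, ligand at 0–70 µM; 30 min at 25 °C, fluorescence read at 456 nm (ex 374 nm). Binding constants derived from competition data; racemates tested.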

[10] = system: HeLa; experiment: Antiproliferative activity against human HeLa cells after 3 days by coulter counting method; assay type: functional, cell-based; conditions: 72 h
In short: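 HeLa seeded at 10,000 cells/well; various compound concentrations added 24 h later; after 3 days incubation cells trypsinized and counted by Coulter counter.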

[11] = target: Tubulin (Homo sapiens) (UniProt P68371+Q9H4B7+P0DPH7+P68366+Q13509+Q71U36+P04350+Q3ZCM7+P07437+P68363+Q9BQE3+Q6PEY2+Q13885+Q9BVA1+Q9BUF5); experiment: Inhibition of tubulin polymerization in human HeLa cells assessed as reduction in mitotic spindle formation by measuring aberrant multipolar spindle formation at 0.1 to 0.3 uM after 24 hrs by Hoechst 33342 staining based immunofluorescence microscopic method; assay type: cell-based
In short: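 HeLa seeded overnight on poly-L-lysine-coated slides, treated 24 h with compound or 0.1% DMSO. Fixed, permeabilized, stained with anti-β-tubulin (2 µg/ml) then Alexa Fluor 555 anti-mouse (4 µg/ml); nuclei with Hoechst 33342 (2 µg/ml); spindles imaged by fluorescence microscopy.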

COc1ccc(/C=C(\C)C(=O)c2cc(OC)c3c(c2)OCO3)cc1N
pIC50 [1]: 9.00
inhibition [2]: Active
pIC50 [3]: 8.41
pIC50 [4]: 8.64
pIC50 [5]: 9.00

COc1cc([C@@H]2c3cc4c(cc3[C@H](O)[C@H]3COC(=O)[C@H]23)OCO4)cc(OC)c1OC
inhibition [2]: Active

COc1ccc2c(c1N)CCC(C(=O)c1ccc(OC)c(OC)c1OC)C2 (racemic)
pIC50 [6]: 7.33
pIC50 [1]: 7.57
inhibition [2]: Active
pIC50 [7]: 7.66
Activity [8]: Active
Kb [9]: 2.4 ×10⁶ /M
pIC50 [10]: 7.52
inhibition [11]: Active

COc1ccc(C(=O)C2CCc3c(ccc(OC)c3[N+](=O)[O-])C2)c(OC)c1OC (racemic)
pIC50 [6]: 5.28
pIC50 [1]: 5.38
inhibition [2]: Active
pIC50 [7]: 6.07
pIC50 [10]: 6.09

COc1ccc2c(c1)CCC(C(=O)c1ccc(OC)c3c1OCO3)C2 (racemic)
pIC50 [6]: 4.42
pIC50 [1]: 3.80
pIC50 [7]: 4.41
pIC50 [10]: 4.06

COc1ccc(C(=O)C2CCc3c(ccc(OC)c3N)C2)cc1OC (racemic)
pIC50 [6]: 3.91
pIC50 [1]: 4.28
pIC50 [7]: 5.20
pIC50 [10]: 4.64

COc1ccc2c(c1)CCC(C(=O)c1ccc(OC)c(OC)c1)C2 (racemic)
pIC50 [6]: < 3.60
pIC50 [1]: < 3.60
inhibition [2]: inactive
pIC50 [7]: 3.66
pIC50 [10]: < 3.60

COc1ccc2c(c1)CCC(C(=O)c1ccc(OC)c(OC)c1O)C2 (racemic)
pIC50 [6]: ≤ 3.60
pIC50 [1]: 4.12
pIC50 [7]: 4.42
pIC50 [10]: 4.40

COc1cc2c(cc1N)CC(C(=O)c1ccc(OC)c(OC)c1OC)CC2 (racemic)
pIC50 [6]: 5.89
pIC50 [1]: 6.07
pIC50 [7]: 6.32
pIC50 [10]: 6.13

COc1cc2c(cc1[N+](=O)[O-])CC(C(=O)c1ccc(OC)c(OC)c1OC)CC2 (racemic)
pIC50 [6]: 3.70
pIC50 [1]: < 3.60
pIC50 [7]: < 3.60
pIC50 [10]: < 3.60

COc1ccc2c(c1)CCC(C(=O)c1ccc(OC)c(OC)c1OC)C2 (racemic)
pIC50 [6]: 5.92
pIC50 [1]: 6.62
inhibition [2]: Active
pIC50 [7]: 6.77
pIC50 [10]: 6.40

COc1ccc(/C=C\c2cc(OC)c(OC)c(OC)c2)cc1OP(=O)(O)O [FOSBRETABULIN DISODIUM]
pIC50 [6]: 8.54
pIC50 [1]: 8.68
pIC50 [7]: 7.96
pIC50 [10]: 7.89
